Laboratory results from ChEMBL document CHEMBL1142148, “Antibiotic susceptibility profile of bifidobacteria as affected by oxgall, acid, and hydrogen peroxide stress” (2007).
In brackets after ≈: the same amount, converted by molar mass.

Assays:
Bifidobacterium longum [1] = assay: Antimicrobial activity against Bifidobacterium longum P/N 601377; assay type: functional
In short: (§1)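 Broth microdilution in MRS plus 0.05% L-cysteine-HCl. Mid-log culture adjusted to OD650 0.1, giving about 2.5 × 10^4 to 5.0 × 10^4 CFU/well, then added to twofold serial dilutions of agent. Plates incubated anaerobically at 37°C for 18 h and read at OD650. MIC is the lowest concentration matching the uninoculated blank OD, taken as the median of four repeats.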

Bifidobacterium animalis [2] = assay: Antimicrobial activity against Bifidobacterium animalis ATCC 27536; assay type: functional; in short: as §1
Bifidobacterium longum [3] = assay: Antimicrobial activity against 90 mins oxgall-stressed Bifidobacterium longum ATCC 15708 after 18 hrs; assay type: functional
In short: (§2)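 Cells pelleted from mid-log MRS culture and resuspended in MRS (initial pH 6.5) with 0.3% (wt/vol) oxgall for 90 min anaerobically at 37°C. They were then regrown in MRS pH 6.5 for 24 h (footnote: 18 h) anaerobically and tested for MIC by the same broth microdilution assay. Median of four repetitions.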

Bifidobacterium longum [4] = assay: Antimicrobial activity against 90 mins hydrogen peroxide-stressed Bifidobacterium longum P/N 601377 after 18 hrs; assay type: functional
In short: (§3)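 Stress applied for 90 min at 37°C under anaerobic conditions, using MRS (initial pH 6.5) containing H2O2 at each strain's own inhibitory concentration. The H2O2 level was set beforehand by microplate tolerance testing. Challenged cells were regrown in MRS for 24 h (footnote: 18 h) before MIC testing by broth microdilution. Median of four repetitions.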

Bifidobacterium animalis [5] = assay: Antimicrobial activity against 90 mins oxgall-stressed Bifidobacterium animalis ATCC 27536 after 18 hrs; assay type: functional; in short: as §2
[6] = system: Bifidobacterium thermophilum; assay: Antimicrobial activity against 90 mins hydrogen peroxide-stressed Bifidobacterium thermophilum ATCC 25866 after 18 hrs; assay type: functional; in short: as §3
[7] = Antimicrobial activity against 60 min 1 M HCl-stressed Bifidobacterium infantis ATCC 15697 after 18 hrs; assay type: functional, Bifidobacterium longum subsp. infantis; settings: Bifidobacterium longum
In short: (§4)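 Mid-log MRS culture pelleted and resuspended in MRS broth brought to pH 2.0 with 1 M HCl, held anaerobically at 37°C for 60 min, then subcultured in MRS (pH 6.5) for 24 h anaerobically before MIC testing by broth microdilution (as for unstressed cells). Table footnote gives 18 h anaerobic regrowth after the stress. MIC is the median of four repetitions.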

Bifidobacterium bifidum [8] = assay: Antimicrobial activity against 90 mins hydrogen peroxide-stressed Bifidobacterium bifidum R0071 after 18 hrs; assay type: functional; in short: as §3
[9] = system: Bifidobacterium pseudolongum; assay: Antimicrobial activity against 60 min 1 M HCl-stressed Bifidobacterium pseudolongum ATCC 25562 after 18 hrs; assay type: functional; in short: as §4
Bifidobacterium longum [10] = assay: Antimicrobial activity against 90 mins oxgall-stressed Bifidobacterium longum R0175 after 18 hrs; assay type: functional; in short: as §2
Bifidobacterium animalis [11] = assay: Antimicrobial activity against 60 min 1 M HCl-stressed Bifidobacterium animalis ATCC 27536 after 18 hrs; assay type: functional; in short: as §4
Bifidobacterium longum [12] = assay: Antimicrobial activity against Bifidobacterium longum R0175; assay type: functional; in short: as §1
Bifidobacterium longum [13] = assay: Antimicrobial activity against 90 mins oxgall-stressed Bifidobacterium longum P/N 601377 after 18 hrs; assay type: functional; in short: as §2
Bifidobacterium bifidum [14] = assay: Antimicrobial activity against 90 mins oxgall-stressed Bifidobacterium bifidum ATCC 15696 after 18 hrs; assay type: functional; in short: as §2
[15] = system: Bifidobacterium thermophilum; assay: Antimicrobial activity against 90 mins oxgall-stressed Bifidobacterium thermophilum ATCC 25866 after 18 hrs; assay type: functional; in short: as §2
Bifidobacterium breve [16] = assay: Antimicrobial activity against 60 min 1 M HCl-stressed Bifidobacterium breve ATCC 15700 after 18 hrs; assay type: functional; in short: as §4
Bifidobacterium longum [17] = assay: Antimicrobial activity against Bifidobacterium longum ATCC 15708; assay type: functional; in short: as §1
Bifidobacterium longum [18] = assay: Antimicrobial activity against 60 min 1 M HCl-stressed Bifidobacterium longum P/N 601377 after 18 hrs; assay type: functional; in short: as §4
Bifidobacterium longum [19] = assay: Antimicrobial activity against Bifidobacterium longum ATCC 15707; assay type: functional; in short: as §1
Bifidobacterium bifidum [20] = assay: Antimicrobial activity against Bifidobacterium bifidum ATCC 15696; assay type: functional; in short: as §1
Bifidobacterium longum [21] = assay: Antimicrobial activity against 90 mins oxgall-stressed Bifidobacterium longum ATCC 15707 after 18 hrs; assay type: functional; in short: as §2
Bifidobacterium bifidum [22] = assay: Antimicrobial activity against 60 min 1 M HCl-stressed Bifidobacterium bifidum BB12 after 18 hrs; assay type: functional; in short: as §4
Bifidobacterium animalis [23] = assay: Antimicrobial activity against 90 mins hydrogen peroxide-stressed Bifidobacterium animalis ATCC 27536 after 18 hrs; assay type: functional; in short: as §3
Bifidobacterium bifidum [24] = assay: Antimicrobial activity against Bifidobacterium bifidum R0071; assay type: functional; in short: as §1
Bifidobacterium longum [25] = assay: Antimicrobial activity against 90 mins hydrogen peroxide-stressed Bifidobacterium longum ATCC 15708 after 18 hrs; assay type: functional; in short: as §3
Bifidobacterium breve [26] = assay: Antimicrobial activity against 90 mins oxgall-stressed Bifidobacterium breve R0070 after 18 hrs; assay type: functional; in short: as §2
Bifidobacterium breve [27] = assay: Antimicrobial activity against 90 mins oxgall-stressed Bifidobacterium breve ATCC 15700 after 18 hrs; assay type: functional; in short: as §2
[28] = system: Bifidobacterium pseudolongum; assay: Antimicrobial activity against 90 mins oxgall-stressed Bifidobacterium pseudolongum ATCC 25562 after 18 hrs; assay type: functional; in short: as §2
Bifidobacterium bifidum [29] = assay: Antimicrobial activity against 90 mins oxgall-stressed Bifidobacterium bifidum R0071 after 18 hrs; assay type: functional; in short: as §2
Bifidobacterium longum [30] = assay: Antimicrobial activity against 90 mins hydrogen peroxide-stressed Bifidobacterium longum R0175 after 18 hrs; assay type: functional; in short: as §3
Bifidobacterium longum [31] = assay: Antimicrobial activity against 60 min 1 M HCl-stressed Bifidobacterium longum ATCC 15707 after 18 hrs; assay type: functional; in short: as §4
Bifidobacterium longum [32] = assay: Antimicrobial activity against 90 mins hydrogen peroxide-stressed Bifidobacterium longum ATCC 15707 after 18 hrs; assay type: functional; in short: as §3
Bifidobacterium bifidum [33] = assay: Antimicrobial activity against Bifidobacterium bifidum BB12; assay type: functional; in short: as §1
Bifidobacterium breve [34] = assay: Antimicrobial activity against 90 mins hydrogen peroxide-stressed Bifidobacterium breve R0070 after 18 hrs; assay type: functional; in short: as §3
Bifidobacterium bifidum [35] = assay: Antimicrobial activity against 90 mins hydrogen peroxide-stressed Bifidobacterium bifidum BB12 after 18 hrs; assay type: functional; in short: as §3
[36] = system: Bifidobacterium pseudolongum; assay: Antimicrobial activity against Bifidobacterium pseudolongum ATCC 25562; assay type: functional; in short: as §1
Bifidobacterium breve [37] = assay: Antimicrobial activity against 60 min 1 M HCl-stressed Bifidobacterium breve R0070 after 18 hrs; assay type: functional; in short: as §4
[38] = system: Bifidobacterium thermophilum; assay: Antimicrobial activity against 60 min 1 M HCl-stressed Bifidobacterium thermophilum ATCC 25866 after 18 hrs; assay type: functional; in short: as §4
Bifidobacterium bifidum [39] = assay: Antimicrobial activity against 60 min 1 M HCl-stressed Bifidobacterium bifidum R0071 after 18 hrs; assay type: functional; in short: as §4
Bifidobacterium breve [40] = assay: Antimicrobial activity against Bifidobacterium breve ATCC 15700; assay type: functional; in short: as §1
[41] = Antimicrobial activity against 90 mins oxgall-stressed Bifidobacterium infantis ATCC 15697 after 18 hrs; assay type: functional, Bifidobacterium longum subsp. infantis; settings: Bifidobacterium longum; in short: as §2
[42] = Antimicrobial activity against Bifidobacterium infantis ATCC 15697; assay type: functional, Bifidobacterium longum subsp. infantis; settings: Bifidobacterium longum; in short: as §1
Bifidobacterium bifidum [43] = assay: Antimicrobial activity against 90 mins oxgall-stressed Bifidobacterium bifidum BB12 after 18 hrs; assay type: functional; in short: as §2
[44] = system: Bifidobacterium thermophilum; assay: Antimicrobial activity against Bifidobacterium thermophilum ATCC 25866; assay type: functional; in short: as §1
Bifidobacterium breve [45] = assay: Antimicrobial activity against 90 mins hydrogen peroxide-stressed Bifidobacterium breve ATCC 15700 after 18 hrs; assay type: functional; in short: as §3
Bifidobacterium longum [46] = assay: Antimicrobial activity against 60 min 1 M HCl-stressed Bifidobacterium longum R0175 after 18 hrs; assay type: functional; in short: as §4
Bifidobacterium breve [47] = assay: Antimicrobial activity against Bifidobacterium breve R0070; assay type: functional; in short: as §1

- MIC (Bifidobacterium longum [1]): 3.9 µg/mL (≈ 12.1 µM)
- MIC (Bifidobacterium animalis [2]): 7.8 µg/mL (≈ 24.1 µM)
- MIC (Bifidobacterium longum [3]): 0.98 µg/mL (≈ 3.03 µM)
- MIC (Bifidobacterium longum [4]): 1.9 µg/mL (≈ 5.88 µM)
- MIC (Bifidobacterium animalis [5]): 1.9 µg/mL (≈ 5.88 µM)
- MIC [6]: 1.9 µg/mL (≈ 5.88 µM)
- MIC [7]: 0.98 µg/mL (≈ 3.03 µM)
- MIC (Bifidobacterium bifidum [8]): 1.9 µg/mL (≈ 5.88 µM)
- MIC [9]: 3.9 µg/mL (≈ 12.1 µM)
- MIC (Bifidobacterium longum [10]): 1.9 µg/mL (≈ 5.88 µM)
- MIC (Bifidobacterium animalis [11]): 1.9 µg/mL (≈ 5.88 µM)
- MIC (Bifidobacterium longum [12]): 7.8 µg/mL (≈ 24.1 µM)
- MIC (Bifidobacterium longum [13]): 1.9 µg/mL (≈ 5.88 µM)
- MIC (Bifidobacterium bifidum [14]): 3.9 µg/mL (≈ 12.1 µM)
- MIC [15]: 3.9 µg/mL (≈ 12.1 µM)
- MIC (Bifidobacterium breve [16]): 62.5 µg/mL (≈ 193 µM)
- MIC (Bifidobacterium longum [17]): 31.2 µg/mL (≈ 96.6 µM)
- MIC (Bifidobacterium longum [18]): 1.9 µg/mL (≈ 5.88 µM)
- MIC (Bifidobacterium longum [19]): 15.6 µg/mL (≈ 48.3 µM)
- MIC (Bifidobacterium bifidum [20]): 1.9 µg/mL (≈ 5.88 µM)
- MIC (Bifidobacterium longum [21]): 1.9 µg/mL (≈ 5.88 µM)
- MIC (Bifidobacterium bifidum [22]): 1.9 µg/mL (≈ 5.88 µM)
- MIC (Bifidobacterium animalis [23]): 3.9 µg/mL (≈ 12.1 µM)
- MIC (Bifidobacterium bifidum [24]): 1.9 µg/mL (≈ 5.88 µM)
- MIC (Bifidobacterium longum [25]): 3.9 µg/mL (≈ 12.1 µM)
- MIC (Bifidobacterium breve [26]): 3.9 µg/mL (≈ 12.1 µM)
- MIC (Bifidobacterium breve [27]): 3.9 µg/mL (≈ 12.1 µM)
- MIC [28]: 0.98 µg/mL (≈ 3.03 µM)
- MIC (Bifidobacterium bifidum [29]): 3.9 µg/mL (≈ 12.1 µM)
- MIC (Bifidobacterium longum [30]): 1.9 µg/mL (≈ 5.88 µM)
- MIC (Bifidobacterium longum [31]): 7.8 µg/mL (≈ 24.1 µM)
- MIC (Bifidobacterium longum [32]): 1.9 µg/mL (≈ 5.88 µM)
- MIC (Bifidobacterium bifidum [33]): 1.9 µg/mL (≈ 5.88 µM)
- MIC (Bifidobacterium breve [34]): 1.9 µg/mL (≈ 5.88 µM)
- MIC (Bifidobacterium bifidum [35]): 1.9 µg/mL (≈ 5.88 µM)
- MIC [36]: 7.8 µg/mL (≈ 24.1 µM)
- MIC (Bifidobacterium breve [37]): 3.9 µg/mL (≈ 12.1 µM)
- MIC [38]: 3.9 µg/mL (≈ 12.1 µM)
- MIC (Bifidobacterium bifidum [39]): 7.8 µg/mL (≈ 24.1 µM)
- MIC (Bifidobacterium breve [40]): 7.8 µg/mL (≈ 24.1 µM)
- MIC [41]: 0.98 µg/mL (≈ 3.03 µM)
- MIC [42]: 62.5 µg/mL (≈ 193 µM)
- MIC (Bifidobacterium bifidum [43]): 1.9 µg/mL (≈ 5.88 µM)
- MIC [44]: 7.8 µg/mL (≈ 24.1 µM)
- MIC (Bifidobacterium breve [45]): 1.9 µg/mL (≈ 5.88 µM)
- MIC (Bifidobacterium longum [46]): 3.9 µg/mL (≈ 12.1 µM)
- MIC (Bifidobacterium breve [47]): 7.8 µg/mL (≈ 24.1 µM)
SMILES: O=C(N[C@H](CO)[C@H](O)c1ccc([N+](=O)[O-])cc1)C(Cl)Cl [CHLORAMPHENICOL]
